Experimental data pooled from the literature.
Each line is one published result; the experiments were not run side by side.
Observed: metabolic stability

O=C1CCN(C(=O)Nc2ccc(F)c(Cl)c2)[C@H]2CCCC[C@@H]12 (relative stereo)  half-life (mouse; liver microsomes): > 32 min
O=C(N[C@H](Cc1c[nH]c2ccccc12)C(=O)Nc1ccncc1)c1ccc(-c2cccc(F)c2)cc1F  half-life (mouse; liver microsomes): 27 min
Cc1ccc(S(=O)(=O)Nc2cccc(-c3nnn[nH]3)c2)cc1C(F)(F)F  half-life (mouse; liver microsomes): 38 min
CCS(=O)(=O)Nc1ccc(OCCOCCOCCOCCOc2ccc(NS(=O)(=O)CC)cc2-c2cn(C)c(=O)c3ccccc23)c(-c2cn(C)c(=O)c3ccccc23)c1  half-life (mouse; liver microsomes): < 2.3 min
CC[C@@H]1C=CC(=O)O[C@@H]1C[C@@H](O)[C@H](C)[C@H](O)[C@@H](C)Cc1ccc(F)cc1  half-life (mouse; liver microsomes): 3 min
COc1cc2[nH]c(C#N)cc2c(C)c1CN1CCC(Nc2ncnc3sc(CC(F)(F)F)cc23)CC1  half-life (CD-1 mouse; liver microsomes; 1 µM; pH 7.4): > 30 min
O=C(c1ccc(F)cc1)C1CCN(CCn2c(=O)[nH]c3ccccc3c2=O)CC1  half-life (mouse; liver microsomes): 14.5 min
CO[C@@H](C[C@H]1C(C)=CC[C@@H]2[C@]3(C)C[C@H](O[C@@H]4O[C@@H](C)[C@H](OC(=O)c5cccc(O)c5)[C@@H](O[C@@H]5O[C@H](CO)[C@@H](O)[C@H](O)[C@H]5NC(C)=O)[C@H]4O)[C@@H](O)C(C)(C)[C@H]3CC[C@]21C)[C@H](N)C(=O)O.O=C(O)C(F)(F)F  half-life (mouse; hepatocytes; 1 µM): 296 min
CNC(=O)c1ccccc1Nc1cc(Nc2cc(C)c(C3CCN(CCCCCCNC(=O)COc4cccc5c4C(=O)N(C4CCC(=O)NC4=O)C5=O)CC3)cc2OC(C)C)ncc1C(F)(F)F (stereo not shown)  half-life (mouse; liver microsomes): 27 min
CCOC(=O)C1=C(C)N/C(=C/c2cc(C)n(-c3ccc(N4CCOCC4)cc3)c2C)C1=O  half-life (mouse; liver microsomes; 1 µM): 57 min
CCOC(=O)NS(=O)(=O)c1sc(CC(C)C)cc1-c1ccc2c(c1)CN(C(C)=O)C2  half-life (mouse; liver microsomes; 1 µM; pH 7.4): 21 min
Cc1ccc(S(=O)(=O)Nc2cccc(-c3nnn[nH]3)c2)cc1C  half-life (mouse; liver microsomes): 50 min
C/C(=N\OCCN)c1cccc(C(C)(C)NC(=O)Nc2ccc(Cl)c([N+](=O)[O-])c2)c1  half-life (mouse; liver microsomes): > 120 min
COc1ccc([C@@H](O)[C@@H](CN2CCCC2)NC(=O)CC2Cc3ccccc3C2)cc1F  half-life (CD-1 mouse; liver microsomes; 1 µM; pH 7.4): 2.7 min
CCCCOC(=O)NS(=O)(=O)c1sc(CC(C)C)cc1-c1cccc2c1CN(C(C)=O)C2  half-life (mouse; liver microsomes; 1 µM; pH 7.4): 6.9 min
N=c1c2c(-c3ccccc3)c(-c3ccccc3)n(Cc3ccccc3)c2ncn1[C@H]1CC[C@H](O)CC1  half-life (male CD-1 mouse; liver microsomes; 1 µM; pH 7.4): > 120 min
O=S(=O)(Nc1cccc(-c2nnn[nH]2)c1)c1cc(C(F)(F)F)ccc1C(F)(F)F  half-life (mouse; liver microsomes): 35 min
CNC(=O)[C@H](Cc1c[nH]cn1)NC(=O)CN(CCCc1ccccc1)CC(=O)O  half-life (male mouse; liver microsomes; 1 µM; pH 7.4): > 40 min
O=C(Nc1ccc2sc(-c3ccc(F)c(F)c3)nc2c1)N1CC[C@H](F)C1  half-life (mouse; liver microsomes; 1.5 µM): ≥ 60 min
Cc1cccc(C(=O)Nc2nc(-c3ccccn3)cs2)c1  half-life (CD-1 mouse; liver microsomes; 39.6 µM; pH 7.4): 6 min
N=C(N)N1CC=C(c2coc(C(=O)Nc3ccc(C4=CCN(C(=N)N)CC4)c(F)c3)c2)CC1  half-life (CD-1 mouse; liver microsomes; 1 µM): > 60 min
CCOC(=O)C1=C(C)N/C(=C/c2cc(C)n(-c3cccc(OC)c3)c2C)C1=O  half-life (mouse; liver microsomes; 1 µM): 12 min
C=CC(=O)Nc1ccc(N2CCC[C@@H](Nc3ncc(Cl)c(-c4c[nH]c5ccccc45)n3)C2)c(F)c1  half-life (mouse; liver microsomes): 7.6 min
O=[N+]([O-])c1ccc(CNc2nc(NCc3cccc(C(F)(F)F)c3)nc3[nH]cnc23)cc1  half-life (mouse; liver microsomes; 1 µM; pH 7.4): 9 min
CCOC(=O)C1=C(C)N/C(=C/c2ccn(-c3ccccc3C(F)(F)F)c2)C1=O  half-life (mouse; liver microsomes; 1 µM): 11 min
CC[C@@H]1C=CC(=O)O[C@@H]1C[C@@H](O)[C@H](C)[C@H](OC)[C@@H](C)Cc1ccc(F)cc1  half-life (mouse; liver microsomes): < 2.3 min
CC1=C(C(=O)O)C(=O)/C(=C\c2cc(C)n(-c3ccccc3C(F)(F)F)c2C)N1  half-life (mouse; liver microsomes; 1 µM): 79 min
CCOc1c(O)cc(Br)c2c1CN1CCc3cc(OCC(F)F)c(O)cc3[C@@H]1C2  half-life (mouse; liver S9; 2 µM; pH 7.4): 9.63 min
CC(C)Oc1cccc(-c2cnc(N3CCC(C(N)=O)CC3)s2)c1  half-life (mouse; liver microsomes; 1 µM): > 30 min
CNC(=O)[C@H](Cc1c[nH]cn1)NC(=O)CN(CC(=O)O)Cc1ccccc1  half-life (male mouse; liver microsomes; 1 µM; pH 7.4): > 40 min
CCOC(=O)C1=C(C)N/C(=C/c2cc(CC)n(-c3ccccc3C(F)(F)F)c2CC)C1=O  half-life (mouse; liver microsomes; 1 µM): 12 min
O=C(Cc1ccc2ccccc2c1)Nc1cc(C2CCC2)[nH]n1  half-life (mouse; liver S9): 28.1 min
COc1cccc(OC)c1CNC(=O)c1cc(C2NC(=O)NC(C)=C2C(=O)Nc2ccc3[nH]ncc3c2)ccc1F (stereo not shown)  half-life (CD-1 mouse; liver microsomes; 1 µM; pH 7.4): < 4 min
Cc1ccc(-n2sc3ccccc3c2=O)cc1  half-life (mouse; liver microsomes): < 60 min
O=C(Nc1cncc(-c2nc3ccccc3o2)c1)c1ccc(N2CCNCC2)c([N+](=O)[O-])c1  half-life (CD-1 mouse; liver microsomes; 1 µM; pH 7.4): > 110 min
CC(C)(C)C[C@@H]1N[C@@H](C(=O)N[C@H]2C[C@](C)(O)C2)[C@H](c2cccc(Cl)c2F)[C@]12C(=O)Nc1cc(Cl)ccc12  half-life (mouse; liver microsomes): > 60 min
O=C(O)C1CCN(c2ncc(-c3ccc4c(c3)OCCCO4)s2)CC1  half-life (mouse; liver microsomes; 1 µM): > 30 min
O=S(=O)(Nc1cccc(-c2nnn[nH]2)c1)c1cc(Cl)c(Cl)cc1Cl  half-life (mouse; liver microsomes): 48 min
N=c1c2c(-c3ccccc3)c(-c3ccccc3)n(CCc3ccccc3)c2ncn1[C@H]1CC[C@H](O)CC1  half-life (male CD-1 mouse; liver microsomes; 1 µM; pH 7.4): > 120 min
CCCCOC(=O)NS(=O)(=O)c1sc(CC(C)C)cc1-c1ccc2c(c1)CCN(C(C)=O)C2  half-life (mouse; liver microsomes; 1 µM; pH 7.4): 2.9 min
Cc1noc([C@H](Cc2c[nH]cn2)NC(=O)CN(CCCc2ccccc2)CC(=O)O)n1  half-life (male mouse; liver microsomes; 1 µM; pH 7.4): > 40 min
CCNc1nc2c(c(N3CC(=O)Nc4cc(OC)ccc43)n1)CCC2  half-life (mouse; liver microsomes): 5.7 min
CCN(CC)CCNC(=O)c1c(C)[nH]c(/C=C2\C(=O)Nc3ccc(F)cc32)c1C  half-life (mouse; liver microsomes; 1 µM; pH 7.4): 12.8 min
CCOC(=O)C1=C(C)N/C(=C/c2cc(C)n(-c3ccc(F)cc3F)c2C)C1=O  half-life (mouse; liver microsomes; 1 µM): 23 min
O=C(Nc1ccc(CN2CCOCC2)c(C(F)(F)F)c1)c1ccc(C#Cc2cccc3cnccc23)cn1  half-life (mouse; liver microsomes): 13.4 min
O=C(OC(C(F)(F)F)C(F)(F)F)N1Cc2ccc(OCCN3CCOCC3)cc2C1  half-life (mouse; liver microsomes): 7 min
O=S(=O)(Nc1cccc(-c2nnn[nH]2)c1)c1ccc(F)c(F)c1  half-life (mouse; liver microsomes): 346 min
CCCCOC(=O)NS(=O)(=O)c1sc(CC(C)C)cc1-c1ccc2c(c1)CN(C(C)=O)C2  half-life (mouse; liver microsomes; 1 µM; pH 7.4): 1.8 min
CCOC(=O)C1=C(C)N/C(=C/c2ccn(-c3ccc(C(F)(F)F)cc3)c2)C1=O  half-life (mouse; liver microsomes; 1 µM): 12 min
COc1ccc(NC(=O)[C@H]2c3ccccc3C(=O)N(CC(C)C)[C@@H]2c2cccs2)cc1Cl (racemic)  half-life (female CD-1 mouse; liver microsomes; 80 nM; pH 7.4): < 30 min
Cc1noc(C)c1-c1ccc2nc(C(=O)NC3CCN(C)CC3)nc(NCc3cccc(Cl)c3)c2c1  half-life (mouse; liver microsomes): 28 min
CN1CC(Cc2cccc(CNC3(c4ccc(F)cc4)CCCC3)c2)C1  half-life (mouse; liver microsomes; 4.6 µM; pH 7.5): ~60 min
C=CC(=O)Nc1cc(F)c(N2CCC[C@@H](Nc3ncc(Cl)c(-c4c[nH]c5ccccc45)n3)C2)cc1C  half-life (mouse; liver microsomes): 3.9 min
CCOC(=O)C1=C(C)N/C(=C/c2cc(C)n(-c3ccc(SC(F)(F)F)cc3)c2C)C1=O  half-life (mouse; liver microsomes; 1 µM): 23 min
O=c1ccc2ccccc2o1  half-life (mouse; liver microsomes; 50 µM; pH 7.4): 72 min
